Laboratory results: BindingDB's records for doi:10.1021/ml100053y (2010)

Biological target: T1, 5-hydroxytryptamine receptor 1A (Homo sapiens, UniProt P08908)
T1 sequence (P08908 whole entry): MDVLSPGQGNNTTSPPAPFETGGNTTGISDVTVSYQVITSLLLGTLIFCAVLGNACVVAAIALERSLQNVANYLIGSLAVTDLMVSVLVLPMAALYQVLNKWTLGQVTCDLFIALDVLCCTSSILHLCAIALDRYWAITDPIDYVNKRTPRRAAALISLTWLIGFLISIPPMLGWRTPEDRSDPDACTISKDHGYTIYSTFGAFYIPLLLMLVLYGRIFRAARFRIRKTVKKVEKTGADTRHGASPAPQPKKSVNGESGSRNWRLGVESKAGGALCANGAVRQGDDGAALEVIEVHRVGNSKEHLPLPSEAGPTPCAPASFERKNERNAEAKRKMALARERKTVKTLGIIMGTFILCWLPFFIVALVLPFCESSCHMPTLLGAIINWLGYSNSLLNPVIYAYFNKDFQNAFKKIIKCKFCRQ
Test: Displacement of [3H]8-OH-DPAT from human 5HT1A receptor expressed in EBNA gene-positive HEK293 cells after 120 mins
Method in brief: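 Radioligand competition binding with [3H]-8-hydroxy-DPAT on membranes from transfected HEK-293 EBNA cells expressing h5-HT1AR. Buffer was 50 mM Tris-HCl, 0.5 mM MgSO4, pH 7.4. Ki was obtained from IC50 by the Cheng-Prusoff equation. Values are means ± SEM of 2–4 independent experiments, each run in triplicate.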

Ki [nM]	SMILES
2.4	O=c1n(CCCCN2CCN(c3cccc4ccccc34)CC2)c(O)c2n1CCC2 [2-[4-(4-Naphthalen-1-yl-piperazin-1-yl)-butyl]-tetrahydro-pyrrolo[1,2-c]imidazole-1,3-dione]
2.4	CN(C)S(=O)(=O)c1ccc2cccc(N3CCN(CCCCn4c(O)c5n(c4=O)CCC5)CC3)c2c1 [8-{4-[4-(1,3-Dioxotetrahydro-1H-pyrrolo[1,2-c]imidazol-2(3H)-yl)butyl]piperazin-1-yl}-N,N-dimethylnaphthalene-2-sulfonamide]
